Measurements from ChEMBL document CHEMBL5303300, “EUbOPEN Chemogenomics Library - Multiplex” (2023).
Where “and” joins values, the source holds several entries; their conditions need not be identical. Identical values can stand only once.

Key:
Type in all cases: toxicity, cell-based
[1] = test system: Fibroblast; assay: Multiplex assay against human fibroblast; conditions: number of replicates 2
Procedure, shortened: (§1)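 Phenotypes for tubulin, mitochondrial mass and membrane permeability are expressed as per cents of healthy-nucleus cells. Cells were stained live at seeding with Hoechst33342, BioTracker Green Microtubule Cytoskeleton Dye, MitoTracker Red and Annexin V Alexa Fluor 680, then imaged after compound addition on a CQ1 microscope at 37°C and 5% CO2. Machine-learning gating in CellPathfinder separated Hoechst high-intensity objects from normal cells, divided normal cells by nuclear state (healthy, pyknosed, fragmented) and divided pyknosed cells into mitotic or apoptotic.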

[2] = test system: HEK-293T; assay: Multiplex assay against HEK293T; conditions: human, number of replicates 2; procedure, shortened: as §1
[3] = test system: U2OS; assay: Multiplex assay against U2OS; conditions: human, number of replicates 2; procedure, shortened: as §1
[4] = 12 h, 1 µM, compound concentration 1 uM
[5] = 12 h, 10 µM, compound concentration 10 uM
[6] = 24 h, 1 µM, compound concentration 1 uM
[7] = 24 h, 10 µM, compound concentration 10 uM
[8] = 48 h, 1 µM, compound concentration 1 uM
[9] = 48 h, 10 µM, compound concentration 10 uM

CC(C)(C)c1cnc(CSc2cnc(NC(=O)C3CCN(CC(=O)NCCOCCOCCOCCNc4cccc5c4C(=O)N(C4CCC(=O)NC4=O)C5=O)CC3)s2)o1 (configuration not stated)
Population Apoptotic (%) [1, 4]: 44% and 47% | Population Fragmented Nuclei (%) [1, 4]: 8% and 7% | Population Healthy Nuclei (%) [1, 4]: 70% and 73% | Population Hoechst High Intensity Objects (%) [1, 4]: 0% | Population Membrane Permeable-Phenotype (%) [1, 4]: 2% and 3% | Population Mitochondria Different-Phenotype (%) [1, 4]: 1% and 0% | Population Mitotic Cells (%) [1, 4]: 55% and 52% | Population Normal (%) [1, 4]: 100% | Population Pyknosed Nuclei (%) [1, 4]: 21% and 19% | Total Cell Count [1, 4]: 180 and 189 | Population Apoptotic (%) [1, 5]: 61% and 53% | Population Fragmented Nuclei (%) [1, 5]: 15% and 23% | Population Healthy Nuclei (%) [1, 5]: 47% and 50% | Population Hoechst High Intensity Objects (%) [1, 5]: 0% | Population Membrane Permeable-Phenotype (%) [1, 5]: 15% and 27% | Population Mitochondria Different-Phenotype (%) [1, 5]: 9% and 16% | Population Mitotic Cells (%) [1, 5]: 38% and 46% | Population Normal (%) [1, 5]: 100% and 99% | Population Pyknosed Nuclei (%) [1, 5]: 36% and 25% | Population Tubulin-Different-Phenotype (%) [1, 5]: 58% and 63% | Total Cell Count [1, 5]: 107 and 167 | Population Apoptotic (%) [1, 6]: 51% and 77% | Population Fragmented Nuclei (%) [1, 6]: 7% and 16% | Population Healthy Nuclei (%) [1, 6]: 71% and 63% | Population Hoechst High Intensity Objects (%) [1, 6]: 0% and 1% | Population Membrane Permeable-Phenotype (%) [1, 6]: 5% and 7% | Population Mitochondria Different-Phenotype (%) [1, 6]: 7% and 1% | Population Mitotic Cells (%) [1, 6]: 48% and 22% | Population Normal (%) [1, 6]: 100% and 98% | Population Pyknosed Nuclei (%) [1, 6]: 21% and 19% | Population Tubulin-Different-Phenotype (%) [1, 6]: 25% and 17% | Total Cell Count [1, 6]: 180 and 184 | Population Apoptotic (%) [1, 7]: 71% and 72% | Population Fragmented Nuclei (%) [1, 7]: 17% and 21% | Population Healthy Nuclei (%) [1, 7]: 50% and 53% | Population Hoechst High Intensity Objects (%) [1, 7]: 0% | Population Membrane Permeable-Phenotype (%) [1, 7]: 14% and 13% | Population Mitochondria Different-Phenotype (%) [1, 7]: 28% and 21% | Population Mitotic Cells (%) [1, 7]: 28% and 27% | Population Normal (%) [1, 7]: 100% and 99% | Population Pyknosed Nuclei (%) [1, 7]: 31% and 24% | Population Tubulin-Different-Phenotype (%) [1, 7]: 56% and 58% | Total Cell Count [1, 7]: 112 and 153 | Population Apoptotic (%) [1, 8]: 62% and 71% | Population Fragmented Nuclei (%) [1, 8]: 8% and 9% | Population Healthy Nuclei (%) [1, 8]: 58% and 63% | Population Hoechst High Intensity Objects (%) [1, 8]: 0% | Population Membrane Permeable-Phenotype (%) [1, 8]: 16% and 8% | Population Mitochondria Different-Phenotype (%) [1, 8]: 7% and 0% | Population Mitotic Cells (%) [1, 8]: 37% and 28% | Population Normal (%) [1, 8]: 100% | Population Pyknosed Nuclei (%) [1, 8]: 32% and 27% | Population Tubulin-Different-Phenotype (%) [1, 8]: 34% and 15% | Total Cell Count [1, 8]: 178 and 166 | Population Apoptotic (%) [1, 9]: 83% and 78% | Population Fragmented Nuclei (%) [1, 9]: 18% and 26% | Population Healthy Nuclei (%) [1, 9]: 45% and 50% | Population Hoechst High Intensity Objects (%) [1, 9]: 0% | Population Membrane Permeable-Phenotype (%) [1, 9]: 9% and 13% | Population Mitotic Cells (%) [1, 9]: 16% and 21% | Population Normal (%) [1, 9]: 100% and 99% | Population Pyknosed Nuclei (%) [1, 9]: 36% and 23% | Population Tubulin-Different-Phenotype (%) [1, 9]: 44% and 63% | Total Cell Count [1, 9]: 115 and 158 | Population Apoptotic (%) [2, 4]: 65% and 77% | Population Fragmented Nuclei (%) [2, 4]: 5% and 4% | Population Healthy Nuclei (%) [2, 4]: 75% | Population Hoechst High Intensity Objects (%) [2, 4]: 15% | Population Membrane Permeable-Phenotype (%) [2, 4]: 4% and 1% | Population Mitochondria Different-Phenotype (%) [2, 4]: 42% and 53% | Population Mitotic Cells (%) [2, 4]: 34% and 22% | Population Normal (%) [2, 4]: 84% | Population Pyknosed Nuclei (%) [2, 4]: 18% and 20% | Population Tubulin-Different-Phenotype (%) [2, 4]: 74% and 82% | Total Cell Count [2, 4]: 329 and 381 | Population Apoptotic (%) [2, 5]: 78% and 82% | Population Fragmented Nuclei (%) [2, 5]: 6% and 3% | Population Healthy Nuclei (%) [2, 5]: 75% and 73% | Population Hoechst High Intensity Objects (%) [2, 5]: 27% and 26% | Population Membrane Permeable-Phenotype (%) [2, 5]: 7% | Population Mitochondria Different-Phenotype (%) [2, 5]: 65% and 75% | Population Mitotic Cells (%) [2, 5]: 21% and 17% | Population Normal (%) [2, 5]: 72% and 73% | Population Pyknosed Nuclei (%) [2, 5]: 18% and 22% | Population Tubulin-Different-Phenotype (%) [2, 5]: 70% and 63% | Total Cell Count [2, 5]: 285 and 270 | Population Apoptotic (%) [2, 6]: 76% and 75% | Population Fragmented Nuclei (%) [2, 6]: 5% | Population Healthy Nuclei (%) [2, 6]: 80% and 74% | Population Hoechst High Intensity Objects (%) [2, 6]: 17% and 20% | Population Membrane Permeable-Phenotype (%) [2, 6]: 2% and 1% | Population Mitochondria Different-Phenotype (%) [2, 6]: 49% and 52% | Population Mitotic Cells (%) [2, 6]: 23% and 25% | Population Normal (%) [2, 6]: 82% and 80% | Population Pyknosed Nuclei (%) [2, 6]: 14% and 20% | Population Tubulin-Different-Phenotype (%) [2, 6]: 69% and 74% | Total Cell Count [2, 6]: 332 and 395 | Population Apoptotic (%) [2, 7]: 77% and 75% | Population Fragmented Nuclei (%) [2, 7]: 9% and 3% | Population Healthy Nuclei (%) [2, 7]: 65% and 68% | Population Hoechst High Intensity Objects (%) [2, 7]: 30% and 33% | Population Membrane Permeable-Phenotype (%) [2, 7]: 7% and 5% | Population Mitochondria Different-Phenotype (%) [2, 7]: 77% and 80% | Population Mitotic Cells (%) [2, 7]: 22% and 25% | Population Normal (%) [2, 7]: 69% and 66% | Population Pyknosed Nuclei (%) [2, 7]: 25% and 28% | Population Tubulin-Different-Phenotype (%) [2, 7]: 85% | Total Cell Count [2, 7]: 268 and 254 | Population Apoptotic (%) [2, 8]: 76% and 85% | Population Fragmented Nuclei (%) [2, 8]: 6% | Population Healthy Nuclei (%) [2, 8]: 82% and 78% | Population Hoechst High Intensity Objects (%) [2, 8]: 11% and 17% | Population Membrane Permeable-Phenotype (%) [2, 8]: 3% and 0% | Population Mitochondria Different-Phenotype (%) [2, 8]: 52% and 59% | Population Mitotic Cells (%) [2, 8]: 23% and 14% | Population Normal (%) [2, 8]: 88% and 82% | Population Pyknosed Nuclei (%) [2, 8]: 11% and 15% | Population Tubulin-Different-Phenotype (%) [2, 8]: 64% and 63% | Total Cell Count [2, 8]: 294 and 328 | Population Apoptotic (%) [2, 9]: 84% and 89% | Population Fragmented Nuclei (%) [2, 9]: 8% and 5% | Population Healthy Nuclei (%) [2, 9]: 71% and 70% | Population Hoechst High Intensity Objects (%) [2, 9]: 28% and 20% | Population Membrane Permeable-Phenotype (%) [2, 9]: 3% and 2% | Population Mitochondria Different-Phenotype (%) [2, 9]: 77% and 84% | Population Mitotic Cells (%) [2, 9]: 15% and 10% | Population Normal (%) [2, 9]: 71% and 79% | Population Pyknosed Nuclei (%) [2, 9]: 20% and 24% | Population Tubulin-Different-Phenotype (%) [2, 9]: 83% and 87% | Total Cell Count [2, 9]: 309 and 250 | Population Apoptotic (%) [3, 4]: 40% and 96% | Population Fragmented Nuclei (%) [3, 4]: 10% and 3% | Population Healthy Nuclei (%) [3, 4]: 82% and 88% | Population Hoechst High Intensity Objects (%) [3, 4]: 0% | Population Membrane Permeable-Phenotype (%) [3, 4]: 1% | Population Mitochondria Different-Phenotype (%) [3, 4]: 0% and 3% | Population Normal (%) [3, 4]: 100% | Population Pyknosed Nuclei (%) [3, 4]: 6% and 7% | Population Tubulin-Different-Phenotype (%) [3, 4]: 58% and 74% | Population Apoptotic (%) [3, 5]: 50% and 80% | Population Healthy Nuclei (%) [3, 5]: 47% and 59% | Population Hoechst High Intensity Objects (%) [3, 5]: 1% and 0% | Population Membrane Permeable-Phenotype (%) [3, 5]: 14% and 17% | Population Mitochondria Different-Phenotype (%) [3, 5]: 17% and 31% | Population Mitotic Cells (%) [3, 5]: 50% and 19% | Population Normal (%) [3, 5]: 98% and 100% | Population Pyknosed Nuclei (%) [3, 5]: 23% and 32% | Population Tubulin-Different-Phenotype (%) [3, 5]: 82% and 77% | Total Cell Count [3, 5]: 60 and 161 | Population Apoptotic (%) [3, 6]: 66% and 72% | Population Fragmented Nuclei (%) [3, 6]: 6% and 3% | Population Healthy Nuclei (%) [3, 6]: 87% | Population Hoechst High Intensity Objects (%) [3, 6]: 0% | Population Membrane Permeable-Phenotype (%) [3, 6]: 1% | Population Mitochondria Different-Phenotype (%) [3, 6]: 1% | Population Mitotic Cells (%) [3, 6]: 33% and 27% | Population Normal (%) [3, 6]: 100% and 99% | Population Pyknosed Nuclei (%) [3, 6]: 6% and 9% | Population Tubulin-Different-Phenotype (%) [3, 6]: 56% and 71% | Population Apoptotic (%) [3, 7]: 65% and 93% | Population Fragmented Nuclei (%) [3, 7]: 17% and 11% | Population Healthy Nuclei (%) [3, 7]: 31% and 25% | Population Hoechst High Intensity Objects (%) [3, 7]: 1% and 0% | Population Membrane Permeable-Phenotype (%) [3, 7]: 12% and 14% | Population Normal (%) [3, 7]: 98% and 99% | Population Pyknosed Nuclei (%) [3, 7]: 50% and 63% | Population Tubulin-Different-Phenotype (%) [3, 7]: 81% and 57% | Total Cell Count [3, 7]: 52 and 141 | Population Fragmented Nuclei (%) [3, 8]: 4% | Population Healthy Nuclei (%) [3, 8]: 85% and 86% | Population Hoechst High Intensity Objects (%) [3, 8]: 0% | Population Membrane Permeable-Phenotype (%) [3, 8]: 2% and 1% | Population Mitochondria Different-Phenotype (%) [3, 8]: 0% and 1% | Population Normal (%) [3, 8]: 99% and 100% | Population Pyknosed Nuclei (%) [3, 8]: 9% | Population Tubulin-Different-Phenotype (%) [3, 8]: 57% and 77% | Population Apoptotic (%) [3, 9]: 96% and 86% | Population Fragmented Nuclei (%) [3, 9]: 9% and 19% | Population Healthy Nuclei (%) [3, 9]: 11% and 19% | Population Hoechst High Intensity Objects (%) [3, 9]: 2% | Population Membrane Permeable-Phenotype (%) [3, 9]: 56% and 22% | Population Mitochondria Different-Phenotype (%) [3, 9]: 62% and 22% | Population Mitotic Cells (%) [3, 9]: 3% and 13% | Population Normal (%) [3, 9]: 97% | Population Pyknosed Nuclei (%) [3, 9]: 78% and 61% | Population Tubulin-Different-Phenotype (%) [3, 9]: 75% and 100% | Total Cell Count [3, 9]: 141 and 48
